What was measured:
[1] = molecular target: Sodium-dependent serotonin transporter (Rattus norvegicus, UniProt P31652); assay: Binding affinity at the Serotonin transporter in rat midbrain by inhibition of 0.5 nM [3H]-paroxetine binding; type: tissue-based
[2] = molecular target: Monoamine transporters; serotonin & dopamine (Rattus norvegicus) (UniProt P31652+P23977); assay: Ratio of IC50 value against Serotonin transporter to that of dopamine transporter; type: protein assay
[3] = molecular target: Monoamine transporters; Norepininephrine & dopamine (Rattus norvegicus) (UniProt P23977+Q9WTR4); assay: Ratio of IC50 value against NE to that of DA transporters; type: protein assay
Procedure, shortened: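 Competition binding against 0.5 nM [3H]WIN 35,428 (DA transporter) or 0.5 nM [3H]nisoxetine (NE transporter). The IC50 is the mean ± standard error of three or four experiments, each run in triplicate. Selectivity ratios are NE/DA or 5-HT/DA quotients of the IC50 values.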

[4] = molecular target: T1, Sodium-dependent dopamine transporter (Rattus norvegicus, UniProt P23977); assay: Binding affinity at the Dopamine transporter in rat striata by inhibition of 0.5 nM [3H]WIN-35428 binding
[5] = molecular target: T2, Norepinephrine transporter (Rattus norvegicus, UniProt Q9WTR4); assay: Binding affinity at the Norepinephrine transporter in rat frontal cortex by inhibition of 0.5 nM [3H]nisoxetine binding; type: tissue-based
[6] = molecular target: T2, Norepinephrine transporter; assay: Inhibition of [3H]NE uptake by rat frontal cortex Norepinephrine transporter; type: tissue-based
Procedure, shortened: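 Rat frontal cortex synaptosomes were used at 10 mg/mL tissue with 5 nM final [3H]norepinephrine and 10 μM pargyline in Krebs phosphate buffer, pH 7.4. Incubation was 3 min at 30 °C, followed by filtration and scintillation counting. Nonspecific uptake was defined with 1 μM desipramine. Three or four experiments were run in triplicate, and Ki was derived by Cheng–Prusoff.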

[7] = molecular target: T1, Sodium-dependent dopamine transporter; assay: Inhibition of [3H]DA uptake by rat striatal dopamine transporter
Procedure, shortened: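 Rat striatal crude synaptosomes were prepared from male Sprague–Dawley rats by 0.32 M sucrose homogenisation and centrifugation at 800g then 2000g. Each tube held 1.5 mg tissue, 0.5 nM [3H]dopamine and 10 μM pargyline in Krebs phosphate buffer, pH 7.4, with dextrose and ascorbate. Incubation was 3 min at 30 °C, followed by filtration and scintillation counting. Nonspecific uptake was defined with 1 μM mazindol. Three or four experiments were run in triplicate, and Ki was derived by Cheng–Prusoff.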

Chain of Sodium-dependent serotonin transporter (P31652 whole entry): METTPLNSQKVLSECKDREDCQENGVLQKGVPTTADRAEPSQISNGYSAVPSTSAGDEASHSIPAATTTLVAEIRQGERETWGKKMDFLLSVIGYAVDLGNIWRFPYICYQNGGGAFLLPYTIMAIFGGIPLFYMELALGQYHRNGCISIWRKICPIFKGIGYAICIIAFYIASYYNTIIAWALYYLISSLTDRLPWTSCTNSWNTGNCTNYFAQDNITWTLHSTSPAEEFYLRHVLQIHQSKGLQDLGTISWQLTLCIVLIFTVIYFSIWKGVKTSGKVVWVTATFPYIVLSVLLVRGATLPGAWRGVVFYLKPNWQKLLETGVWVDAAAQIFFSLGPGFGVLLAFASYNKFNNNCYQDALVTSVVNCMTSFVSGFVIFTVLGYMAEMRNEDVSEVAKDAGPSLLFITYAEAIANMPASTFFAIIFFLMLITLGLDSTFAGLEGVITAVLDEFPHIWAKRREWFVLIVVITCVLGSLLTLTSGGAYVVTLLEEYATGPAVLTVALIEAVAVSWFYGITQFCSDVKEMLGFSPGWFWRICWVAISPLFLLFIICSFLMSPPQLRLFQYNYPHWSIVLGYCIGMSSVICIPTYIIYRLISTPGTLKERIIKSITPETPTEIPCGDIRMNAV
T2 sequence (Q9WTR4 whole entry): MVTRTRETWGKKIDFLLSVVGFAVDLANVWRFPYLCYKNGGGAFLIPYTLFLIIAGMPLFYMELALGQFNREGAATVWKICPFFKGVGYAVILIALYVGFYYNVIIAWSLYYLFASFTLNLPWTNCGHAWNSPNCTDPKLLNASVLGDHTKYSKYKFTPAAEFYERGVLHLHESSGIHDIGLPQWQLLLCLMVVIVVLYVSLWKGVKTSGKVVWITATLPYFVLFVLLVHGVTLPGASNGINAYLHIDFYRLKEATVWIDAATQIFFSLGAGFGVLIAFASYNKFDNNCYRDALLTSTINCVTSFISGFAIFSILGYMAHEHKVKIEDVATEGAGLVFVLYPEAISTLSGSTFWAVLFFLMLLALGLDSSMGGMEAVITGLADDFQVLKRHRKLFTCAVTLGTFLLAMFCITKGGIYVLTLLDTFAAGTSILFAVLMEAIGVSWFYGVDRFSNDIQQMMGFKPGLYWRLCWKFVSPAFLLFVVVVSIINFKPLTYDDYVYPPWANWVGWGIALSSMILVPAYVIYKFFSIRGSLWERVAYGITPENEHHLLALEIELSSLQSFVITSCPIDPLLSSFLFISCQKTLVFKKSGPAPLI
Chain of Monoamine transporters; serotonin & dopamine (Rattus norvegicus) (P23977 whole entry, looked up): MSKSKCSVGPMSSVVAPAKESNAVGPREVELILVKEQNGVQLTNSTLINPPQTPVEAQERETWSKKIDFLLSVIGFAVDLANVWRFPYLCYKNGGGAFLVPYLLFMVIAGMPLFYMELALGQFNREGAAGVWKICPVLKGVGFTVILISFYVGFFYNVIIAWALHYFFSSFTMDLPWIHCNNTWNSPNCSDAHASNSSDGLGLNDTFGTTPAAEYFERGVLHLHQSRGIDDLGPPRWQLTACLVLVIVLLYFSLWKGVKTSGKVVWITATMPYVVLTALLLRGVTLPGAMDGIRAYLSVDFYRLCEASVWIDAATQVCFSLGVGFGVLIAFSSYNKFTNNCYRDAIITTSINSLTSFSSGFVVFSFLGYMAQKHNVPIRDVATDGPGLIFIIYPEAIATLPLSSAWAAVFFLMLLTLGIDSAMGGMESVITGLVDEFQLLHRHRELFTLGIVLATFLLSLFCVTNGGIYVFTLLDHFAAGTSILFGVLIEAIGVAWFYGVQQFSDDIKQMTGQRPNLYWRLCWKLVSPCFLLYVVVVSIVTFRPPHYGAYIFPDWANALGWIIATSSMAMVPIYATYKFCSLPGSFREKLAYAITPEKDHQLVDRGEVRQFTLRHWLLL
Chain of Monoamine transporters; serotonin & dopamine (Rattus norvegicus) (P31652 whole entry, looked up): as the sequence (P31652 whole entry) above
T1 sequence (P23977 whole entry): as the sequence (P23977 whole entry, looked up) above

| Compound | IC50 [1] | Ratio [2] | Ratio [3] | IC50 [4] | IC50 [5] | Ki [6] | Ki [7] |
| --- | --- | --- | --- | --- | --- | --- | --- |
| Cc1ccc(C2CC3CCC(C2C(=O)OC2CCC2)N3C)cc1 (centres undefined) | 2020 nM | 540 | 1270 | 3.74 nM | 4740 nM | – | – |
| CN1C2CCC1C(C(=O)Oc1ccc(I)cc1)C(c1ccc(Cl)cc1)C2 (centres undefined) | 1230 nM | 38 | 30 | 32.6 nM | 968 nM | – | – |
| CC(C)OC(=O)C1C(c2ccccc2)CC2CCC1N2C (centres undefined) | 23100 nM | 272 | 377 | 85.1 nM | 32000 nM | – | – |
| Cc1ccccc1OC(=O)C1C(c2ccc(Cl)cc2)CC2CCC1N2C (centres undefined) | – | 965 | 1220 | 3.91 nM | 4780 nM | – | – |
| CON(C)C(=O)C1C(c2ccc(Cl)cc2)CC2CCC1N2C (centres undefined) | 724 nM | 852 | 646 | 0.85 nM | 549 nM | – | – |
| CN1[C@H]2CC[C@@H]1[C@@H](C(=O)N1CCCC1)[C@@H](c1ccc(I)cc1)C2 | 1730 nM | 4670 | 2680 | 0.37 nM | 991 nM | – | – |
| CN1C2CCC1C(C(=O)N1CCOCC1)C(c1ccc(Cl)cc1)C2 (centres undefined) | 88800 nM | 30600 | 2950 | 2.9 nM | 8550 nM | – | – |
| CON(C)C(=O)C1C(c2ccc(I)cc2)CC2CCC1N2C (centres undefined) | 73.9 nM | 68 | 95 | 1.08 nM | 103 nM | – | – |
| COC(=O)C1C(c2ccc(Cl)c(Cl)c2)CC2CCC1N2C (centres undefined) | 3.13 nM | 4 | – | 0.79 nM | 18 nM | – | – |
| CN1C2CCC1C(C(=O)OCCCc1ccccc1)C(OC(=O)c1ccccc1)C2 (centres undefined) | 374 nM | 2.5 | 33 | 147 nM | 4890 nM | – | – |
| Cc1ccc(OC(=O)C2C(c3ccc(Cl)cc3)CC3CCC2N3C)cc1 (centres undefined) | – | 44 | 45 | 27.4 nM | 1280 nM | – | – |
| COc1ccc(OC(=O)C2C(c3ccc(C)cc3)CC3CCC2N3C)cc1 (centres undefined) | 82300 nM | 861 | 33 | 95.6 nM | 3150 nM | – | – |
| COC(=O)C1C(c2ccc(Br)cc2)CC2CCC1N2C (centres undefined) | 10.6 nM | 6 | 22 | 1.69 nM | – | – | – |
| CNC(=O)C1C(c2ccc(Cl)cc2)CC2CCC1N2C (centres undefined) | 1310 nM | 106 | 128 | 12.4 nM | 1580 nM | – | – |
| Cc1ccc(C2CC3CCC(C2C(=O)OC2CC2)N3C)cc1 (centres undefined) | – | 634 | 383 | 1.68 nM | 644 nM | – | – |
| CN1C2CCC1C(C(=O)Oc1ccccc1)C(c1ccccc1)C2 (centres undefined) | 106000 nM | 1380 | 251 | 76.7 nM | 19300 nM | – | – |
| Cc1ccc(C2CC3CCC(C2C(=O)Oc2ccccc2C)N3C)cc1 (centres undefined) | 11000 nM | 476 | 1110 | 23.2 nM | 25700 nM | – | – |
| CN1[C@H]2CC[C@@H]1[C@@H](C(=O)N1CCCC1)[C@@H](c1ccc(Cl)cc1)C2 | 12400 nM | 8980 | 2860 | 1.38 nM | 3950 nM | – | – |
| CCOC(=O)C1C(OC(=O)c2ccccc2)CC2CCC1N2C (centres undefined) | 5800 nM | 30 | 51 | 195 nM | 10000 nM | – | – |
| CCN(CC)C(=O)C1C(c2ccc(Cl)cc2)CC2CCC1N2C (centres undefined) | 9430 nM | 1730 | 1010 | 5.48 nM | 5530 nM | – | – |
| Cc1ccc(C2CC3CCC(C2C(=O)N2CCOCC2)N3C)cc1 (centres undefined) | > 100000 nM | > 8550 | 2020 | 11.7 nM | 23600 nM | – | – |
| CCC(CC)OC(=O)C1C(c2ccc(C)cc2)CC2CCC1N2C (centres undefined) | – | 236 | 180 | 19.1 nM | 3440 nM | – | – |
| Cc1ccc(OC(=O)C2C(c3ccc(C)cc3)CC3CCC2N3C)cc1 (centres undefined) | 16000 nM | 197 | 50 | 81.2 nM | 4100 nM | – | – |
| CONC(=O)C1C(c2ccc(Cl)cc2)CC2CCC1N2C (centres undefined) | 43700 nM | 4080 | 826 | 10.7 nM | 9910 nM | – | – |
| CCCOC(=O)C1C(OC(=O)c2ccccc2)CC2CCC1N2C (centres undefined) | 4520 nM | 23 | 31 | 196 nM | 6120 nM | – | – |

| Compound | IC50 [1] | Ratio [2] | Ratio [3] | IC50 [4] | IC50 [5] | Ki [6] | Ki [7] |
| --- | --- | --- | --- | --- | --- | --- | --- |
| CN1C2CCC1C(C(=O)OCc1ccccc1)C(OC(=O)c1ccccc1)C2 (centres undefined) | 302 nM | 1.2 | 81 | 257 nM | 20800 nM | – | – |
| CN1C2CCC1C(C(=O)N1CCCO1)C(c1ccc(Cl)cc1)C2 (centres undefined) | 2470 nM | 1680 | 736 | 1.47 nM | 1080 nM | – | – |
| CN1C2CCC1C(C(=O)Oc1ccc(Cl)cc1)C(c1ccc(Cl)cc1)C2 (centres undefined) | 16900 nM | 308 | 89 | 55 nM | 4880 nM | – | – |
| CC(C)OC(=O)C1C(OC(=O)c2ccccc2)CC2CCC1N2C (centres undefined) | 25200 nM | – | – | – | 30300 nM | – | – |
| CN1C2CCC1C(C(=O)OCCc1ccccc1)C(OC(=O)c1ccccc1)C2 (centres undefined) | 615 nM | 3.4 | 110 | 181 nM | 19900 nM | – | – |
| CN(C(=O)C1C(c2ccc(Cl)cc2)CC2CCC1N2C)c1ccccc1 (centres undefined) | 23600 nM | 519 | 48 | 45.5 nM | 2200 nM | – | – |
| COc1ccc(OC(=O)C2C(c3ccc(Cl)cc3)CC3CCC2N3C)cc1 (centres undefined) | 19700 nM | 277 | 21 | 71 nM | 1520 nM | – | – |
| CN1C2CCC1C(C(=O)OC1CC1)C(c1ccc(Cl)cc1)C2 (centres undefined) | – | 175 | 245 | 0.96 nM | 235 nM | – | – |
| CN(C)C(=O)C1C(c2ccc(Cl)cc2)CC2CCC1N2C (centres undefined) | 1080 nM | 782 | 683 | 1.38 nM | 942 nM | – | – |
| Cc1ccc(C2CC3CCC(C2C(=O)OC2CCCC2)N3C)cc1 (centres undefined) | 485 nM | 27 | 148 | 17.8 nM | 2630 nM | – | – |
| COC(=O)C1C(c2ccc(N)c(I)c2)CC2CCC1N2C (centres undefined) | 120 nM | 89 | 984 | 1.35 nM | 1330 nM | – | – |
| CN1C2CCC1C(C(=O)N1CCCO1)C(c1ccc(I)cc1)C2 (centres undefined) | 130 nM | 173 | 476 | 0.75 nM | 357 nM | – | – |
| CN1C2CCC1C(C(=O)N1CCCCC1)C(c1ccc(Cl)cc1)C2 (centres undefined) | 3470 nM | 499 | 252 | 6.95 nM | 1750 nM | – | – |
| CON(C)C(=O)C1C(OC(=O)c2ccccc2)CC2CCC1N2C (centres undefined) | 28200 nM | 469 | 66 | 60 nM | 3940 nM | – | – |
| CN1C2CCC1C(C(=O)Oc1ccccc1)C(OC(=O)c1ccccc1)C2 (centres undefined) | 33700 nM | 301 | 277 | 112 nM | 31000 nM | – | – |
| CN(C)C(=O)C1C(OC(=O)c2ccccc2)CC2CCC1N2C (centres undefined) | 144000 nM | 1130 | 58 | 127 nM | 7330 nM | – | – |
| Cc1cccc(OC(=O)C2C(c3ccc(Cl)cc3)CC3CCC2N3C)c1 (centres undefined) | – | 230 | 293 | 9.37 nM | 2740 nM | – | – |
| CCN(CC)C(=O)C1C(c2ccc(C)cc2)CC2CCC1N2C (centres undefined) | 33900 nM | 1370 | 252 | 24.7 nM | 6220 nM | – | – |
| Cc1ccc(C2CC3CCC(C2C(=O)Oc2cccc(C)c2)N3C)cc1 (centres undefined) | – | 639 | 261 | 8.19 nM | 2140 nM | – | – |
| Cc1ccc(C2CC3CCC(C2C(=O)Oc2ccc(Cl)cc2)N3C)cc1 (centres undefined) | 42800 nM | 366 | 81 | 117 nM | 9520 nM | – | – |
| COC(=O)C1C(c2ccc(C)cc2)CC2CCC1N2C (centres undefined) | – | – | – | 1.71 nM | 60 nM | 8.42 nM | 7.02 nM |
| CN1C2CCC1C(C(=O)N1CCC1)C(c1ccc(Cl)cc1)C2 (centres undefined) | 814 nM | 124 | 151 | 6.57 nM | 990 nM | – | – |
| COC(=O)C1C(c2ccc(Cl)c(C)c2)CC2CCC1N2C (centres undefined) | 10.5 nM | 13 | 45 | 0.81 nM | 36.2 nM | – | – |
| CON(C)C(=O)C1C(c2ccc(C)cc2)CC2CCC1N2C (centres undefined) | 3400 nM | 1330 | 173 | 2.55 nM | 442 nM | – | – |
| COC(=O)[C@@H]1C2CC[C@H](C[C@@H]1c1ccccc1)N2C | – | – | – | – | – | 37.2 nM | 49.8 nM |

— ChEMBL document CHEMBL1128444 (J Med Chem, 1995)
